Among the data in the RNAGym collection of RNA variant scans (doi:10.1126/science.aae0568) are yeast fitness values, retold here.

Fewer inactive variants are shown than the library holds. Some results are limits rather than exact numbers.

B1: tRNA (parent)
chain: GUUCCGUUGGCGUAAUGGUAACGCGUCUCCCUCCUAAGGAGAAGACUGCGGGUUCGAGUCCCGUACGGAACG

The variants in this data set derive from B1. The experiment in a line: yeast fitness relative to wild type (ratio to wild type); higher = fitter; tRNA-Arg(CCU), competitive growth, 37 C, YPD. In outline: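 Variants of the tRNA-Arg(CCU) gene were chemically synthesised with a 3% per-site mutation rate across 69 sites and placed at the native genomic locus in Saccharomyces cerevisiae. Six parallel replicates of the pooled strains were competed in YPD at 37°C for 24 hours, and gene amplicons from the start and end populations were read by 100-nucleotide paired-end sequencing. Darwinian fitness relative to wild type was derived from changes in genotype frequencies. Genotypes required ≥ 100 starting reads, and estimates < 0.5 were set to 0.5.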
As to A14G U26A C27G C62A, the yeast fitness amounted to 0.571.

As to C5G C22U C29G, the yeast fitness stood at 0.659.

In the case of U7G U35G, the yeast fitness worked out at 0.536.

With C4G U8A C31G, the yeast fitness was not above 0.5.

G25A U26C: the yeast fitness amounted to 0.947.

With U2C A40C A69C, the yeast fitness was 0.633.

Consider A15C A43C G58A, for which the yeast fitness is not above 0.5.

Take C4A C30G C66A: the yeast fitness was not above 0.5.

As for A21G C30A C55A, the yeast fitness is not above 0.5.

In the case of U3C C30U G44A, the yeast fitness is 0.566.

In the case of C4G C62A G67C, the yeast fitness was not above 0.5.

With G6A U19C C30G A69C, the yeast fitness was not above 0.5.

Consider G48A A70C, for which the yeast fitness turned out to be 0.956.

Regarding A40C A69G, the yeast fitness is 0.985.

Consider U7C C30U A37G C46U G52C C62G A70C, for which the yeast fitness is not above 0.5.

Take C4U G68C: the yeast fitness stood at 0.963.

Regarding A15U C27U G48C, the yeast fitness was determined as 0.587.

Turning to C34U C60G A69G, the yeast fitness was not above 0.5.

Turning to C11U C33G U47A U64G, the yeast fitness was 0.552.

In the case of U16C U26A, the yeast fitness came to 0.973.

For the variant G23C A36U U53C, the yeast fitness came to 0.553.

G10C A20G A43G C46U: the yeast fitness was not above 0.5.

Take C4A G23A C29U C34G G38C U54A A57C: the yeast fitness was 0.602.

In the case of C4A U19C A42G C60G, the yeast fitness is not above 0.5.

Consider A40C A57U, for which the yeast fitness worked out at 0.789.

Turning to U2G C24A A45G, the yeast fitness came out at 0.586.

Take C5A C22A A40G C60A: the yeast fitness was not above 0.5.

G6A C29A G67C: the yeast fitness was not above 0.5.

As to C4U C11G C34U C55U, the yeast fitness was not above 0.5.

G10C C30G A65C G68C: the yeast fitness is not above 0.5.

Regarding G51U A69C, the yeast fitness was found to be 0.824.

As to A14G U32G U35G A36C C61G A70G, the yeast fitness is not above 0.5.

As to C31G C33U, the yeast fitness came to 0.673.

U7A C22G C30U A37G: the yeast fitness was not above 0.5.

Turning to A21G A42C A43U G56C C66U, the yeast fitness is 0.598.

As for C4A A20U G44C C60A, the yeast fitness was not above 0.5.

In the case of U26A C27U, the yeast fitness was found to be 0.919.

For A36C A45C G48A, the yeast fitness is not above 0.5.

Consider G6A C11U U13C A43G G67A, for which the yeast fitness turned out to be 0.58.

For U35A C49U, the yeast fitness amounted to 0.761.

As for C29U A40U U53A C60A A65G, the yeast fitness was not above 0.5.

Take A15G G23C G38C G52C G58A: the yeast fitness was 0.507.

Take A15U C22U A43C C55U G58A: the yeast fitness was not above 0.5.

With U2A G9A C33A G68A, the yeast fitness is not above 0.5.

For the variant G10A C30A G41C C60G A70U, the yeast fitness came out at 0.645.

On to A20U A36G A70U, for which the yeast fitness came out at 0.626.

For U7C C49U G56A A65C, the yeast fitness amounted to 0.607.

As to C29G C34U G52A C60U, the yeast fitness worked out at 0.548.

Take G6A C11A A40G G56C A65C G67A: the yeast fitness was not above 0.5.

For C29G C55U A65C A70U, the yeast fitness came out at 0.532.

In the case of G6A C22U C30G A36G, the yeast fitness amounted to 0.621.

On to U13C C31U U47G, for which the yeast fitness turned out to be 0.562.

Consider A14U U19A C31U, for which the yeast fitness was not above 0.5.

For C11A U28C C29U C34G A36G, the yeast fitness is not above 0.5.

With C4A G18C C29A C31A A36U, the yeast fitness was not above 0.5.

Take U2C C33U A42C U64C A70G: the yeast fitness is not above 0.5.

Regarding G12A U35C C66U, the yeast fitness is 0.614.

Take C4G C34U G63A: the yeast fitness was not above 0.5.

In the case of A14C C22U, the yeast fitness is 0.61.

Turning to A14G A36G U47A, the yeast fitness was not above 0.5.

Regarding U16G G18C U59A A65U, the yeast fitness amounted to 0.687.

C27U C30U A42C G58C: the yeast fitness is not above 0.5.

As to C5A C34G A65C, the yeast fitness was not above 0.5.

On to G17C G67C, for which the yeast fitness turned out to be 0.723.

Consider G6C A36G G51A, for which the yeast fitness is not above 0.5.

As for G12A A15U C33A A36U C62U, the yeast fitness was not above 0.5.

On to A20C C34G A43U, for which the yeast fitness is not above 0.5.

As to C5U A14U U32A U54C C55U, the yeast fitness is not above 0.5.

Take A42C U47A G63C A69C: the yeast fitness came to 0.578.

On to U28A C29G, for which the yeast fitness was 0.558.

Take C4U A15U: the yeast fitness was found to be 0.89.

As for A36C U64A, the yeast fitness is 0.932.

As to U13C A20C A40G, the yeast fitness is not above 0.5.

With A20G C24A C27U, the yeast fitness came to 0.609.

Turning to U32C C34U U53A C66U, the yeast fitness is not above 0.5.

Regarding U3C C4U C30U A57G, the yeast fitness was not above 0.5.

U16A G17A C34U C66U A70U: the yeast fitness was not above 0.5.

As to U8A C27A A37U, the yeast fitness is not above 0.5.

Regarding A40G A65C, the yeast fitness was 0.858.

For the variant A21G C22G G25A G63A, the yeast fitness is not above 0.5.

Turning to G9A A14C G38C G68A, the yeast fitness is not above 0.5.

Take C24U U47C C55G A70U: the yeast fitness stood at 0.642.

For the variant U7C A36G, the yeast fitness was 0.888.

Regarding A37C A43C C66A, the yeast fitness was not above 0.5.

Take U16C A37C: the yeast fitness was determined as 0.678.

Consider C27A C29G C49G G51C U54C, for which the yeast fitness was not above 0.5.

For the variant C5G G10A C22U A37C G56A, the yeast fitness is not above 0.5.

As to G12A C24U G25A C30U C46A, the yeast fitness was 0.571.

A20U C27U C61G: the yeast fitness was determined as 0.647.

Regarding C29U A36U A57G G58A, the yeast fitness was not above 0.5.

As to C5U G18C U26C C30U C31G A70C, the yeast fitness was not above 0.5.

With C27A A45U C60G G63A A65U C66U, the yeast fitness was not above 0.5.

In the case of A21U U26G A70C, the yeast fitness amounted to 0.729.

Consider A20U A36G G67C A69C, for which the yeast fitness is not above 0.5.

G12A U32C A40G: the yeast fitness is not above 0.5.

For the variant C30G U47A G68A, the yeast fitness was not above 0.5.

As for C11A A42C G58A, the yeast fitness is 0.742.

On to C29U U35C A42U C61U C66A, for which the yeast fitness is not above 0.5.

Turning to C24U C34U A57U G67C, the yeast fitness is not above 0.5.

Take C62U G63C A70C: the yeast fitness was not above 0.5.

As for A45U A65G G68A, the yeast fitness worked out at 0.73.

As to U3A C11G U28A G41C G58C, the yeast fitness was not above 0.5.

As for U35C G50A, the yeast fitness was 0.927.

For U28C A65G, the yeast fitness was found to be 0.998.

A40G C46U C60G C66G: the yeast fitness is not above 0.5.

Consider G6A G39C, for which the yeast fitness was determined as 0.821.

As to C11G A45C A65C, the yeast fitness was not above 0.5.

On to G9A C11G U19C G67A, for which the yeast fitness was not above 0.5.

In the case of C30G C46A U47G C49A G52A G58C C61U U64G A65G, the yeast fitness is not above 0.5.

As for C5U C22G U26G A42C, the yeast fitness is not above 0.5.

With C27A G38A, the yeast fitness came out at 0.798.

Take C4G C34G A43U A70C: the yeast fitness is not above 0.5.

Take C11A A21C U53A C62U: the yeast fitness was not above 0.5.

On to C11G A14G G39C C55U, for which the yeast fitness was not above 0.5.

For A14G C22G, the yeast fitness was 0.806.

Turning to U2A G6C U7C A15U U35C G41A C60A A65U A69G, the yeast fitness is not above 0.5.

For the variant U28A C31A A42C A45U G48A G51A U64A, the yeast fitness is not above 0.5.

With G10C A36U A42G G56A U59G, the yeast fitness is not above 0.5.

C27U A65U: the yeast fitness was 0.99.

A21U U28G C55A G58A: the yeast fitness was not above 0.5.

With A15C G48C C61A, the yeast fitness was not above 0.5.

Regarding A15C A37C U59C, the yeast fitness turned out to be 0.814.

For G12A A40G C46A, the yeast fitness came to 0.752.

As to C5U A43U G50U, the yeast fitness is 0.657.

Regarding C11A A36G C49G C60U G68A, the yeast fitness was not above 0.5.

For G18C A36C, the yeast fitness is not above 0.5.

As to C31G C33U A37C C61U A65U, the yeast fitness was not above 0.5.

As for G6C C62G, the yeast fitness amounted to 0.688.

Regarding U8A A40G A42U A45U U59G, the yeast fitness was not above 0.5.

As to U35G G52A, the yeast fitness is not above 0.5.

For G52A U54A, the yeast fitness was 0.537.

Take G18A C29U C30U A57G: the yeast fitness was not above 0.5.

In the case of U3C G9C C11U U19C C30G A43C, the yeast fitness was not above 0.5.

Take G23A G25C G51A: the yeast fitness was 0.661.

Consider C31G A42U A43C, for which the yeast fitness amounted to 1.15.

For C4G A14U A21C, the yeast fitness turned out to be 0.764.

Consider C4A G9C C30A G39A G56C, for which the yeast fitness is not above 0.5.

Consider C4A U35A U47C C49U C62A A69G, for which the yeast fitness was not above 0.5.

With C5G G12C C49U A65C, the yeast fitness is 0.726.

With C4G U13A G17C C30U, the yeast fitness was determined as 0.657.

Take A15C C34G U35G A36U U59A: the yeast fitness is not above 0.5.

As for C30U U59A A69C, the yeast fitness was not above 0.5.

With A15U A20C U26A C30G U35A G38C U64A, the yeast fitness is not above 0.5.

Regarding C4U A14G C29A, the yeast fitness was not above 0.5.

For the variant G6A G9A C29U C46U G67C, the yeast fitness was not above 0.5.

Turning to U32C U64A, the yeast fitness worked out at 0.789.

For G6A A20C A70U, the yeast fitness turned out to be 0.739.

With C29A A57G U64A, the yeast fitness was not above 0.5.

Take C24G A36C A40G A45U: the yeast fitness was not above 0.5.

As to U19A G67C, the yeast fitness was determined as 0.74.

Take A15C A37U: the yeast fitness came out at 0.624.

On to C24U U59A, for which the yeast fitness was determined as 0.875.

For the variant C24A A40U A43U C61G G68U, the yeast fitness is 0.597.

Regarding G18C C22A C29U A45C, the yeast fitness was not above 0.5.

Turning to A21G C27U A70G, the yeast fitness was 0.792.

In the case of C5U C46G, the yeast fitness came out at 0.93.

Turning to U3C A14U U16G U19A A42G C61G, the yeast fitness was not above 0.5.

Regarding U8C U19A A57C U64A, the yeast fitness is not above 0.5.

Consider G17C A21C U28C C60A A65G, for which the yeast fitness is not above 0.5.

Take G12A U13G U19C A21G C49U G52A U59G: the yeast fitness was 0.525.

On to A15G A65C, for which the yeast fitness was 0.867.

As for U32C A36G G63A, the yeast fitness stood at 0.628.

In the case of C29U A43C G63A, the yeast fitness was found to be 0.699.

For the variant C4U C46U A69C, the yeast fitness was determined as 0.817.

On to A14G C49G A69U, for which the yeast fitness was 0.566.

For A21C G48C, the yeast fitness was 0.788.

With C22G A36G A42G, the yeast fitness amounted to 0.605.
